{"source": "the RNAGym collection of RNA variant scans (doi:10.1126/science.aae0568)", "parents": {"B1": {"name": "tRNA (parent)", "chain": "GUUCCGUUGGCGUAAUGGUAACGCGUCUCCCUCCUAAGGAGAAGACUGCGGGUUCGAGUCCCGUACGGAACG"}}, "note": "Fewer inactive variants are shown than the library holds."}
{"variants_of": "B1", "assay": "yeast fitness relative to wild type (ratio to wild type); higher = fitter; tRNA-Arg(CCU), competitive growth, 37 C, YPD", "procedure,_shortened": "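For this measurement, the tRNA-Arg(CCU) gene was varied by chemical synthesis at a 3% per-site mutation rate across 69 sites, and each variant was placed at the native genomic locus in Saccharomyces cerevisiae. The pooled strains went through a 24-hour competition in YPD at 37°C in six parallel replicates, with amplicons from start and end populations read by 100-nucleotide paired-end sequencing. Darwinian fitness relative to wild type followed from the change in each genotype's frequency. Genotypes needed ≥ 100 starting reads, and estimates < 0.5 were set to 0.5.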"}
{"variant": "GUUCCGUUGGCGUAAUGGUCACGCGUCUCCCUCCUAUGGAGAAGACUGCGGGUUCGAGUCCCGUACGGAACG", "note": "[A20C A37U]", "yeast fitness": 0.817}
{"variant": "GUUCCGUUGGCGUAAUGGUCACGCGUCUCCCUCCUAUGGAGAAGACUGCGGGUUCGAGGCCCGUAAGGAACG", "note": "[A20C A37U U59G C66A]", "yeast fitness": 0.656}
{"variant": "GUUCCGUUGGCGUAAUGGUCACGCGUCUCCCUCCUAAGGCGAAGACUGCGGGUUCGAGUCCCGUACGGAACG", "note": "[A20C A40C]", "yeast fitness": 0.788}
{"variant": "GUUCCGUUGGCGUAAUGGUCACGCGUCUCCCUCCUAAGGGGUAGACUGCACGUUCGAGUCCCGUACGGAACG", "note": "[A20C A40G A42U G50A G51C]", "yeast fitness": "≤ 0.5"}
{"variant": "GUUCCGUUGGCGUAAUGGUCACGCGUCUCCCUCCUAAGGGGUAGACUGCACGUUCGAGUCCCGUACGGACCG", "note": "[A20C A40G A42U G50A G51C A70C]", "yeast fitness": 0.563}
{"variant": "GUUCCGUUGGCGUAAUGGUCACGCGUCUCCCUCCUAAGGGGAAGACUGCGGCUUCGAGUCCCGUACGGAACG", "note": "[A20C A40G G52C]", "yeast fitness": "≤ 0.5"}
{"variant": "GUUCCGUUGGCGUAAUGGUCACGCGUCUCCCUCCUAAGGUGAAGACUGCGGGUUCGAGUCCCGUACGGAACG", "note": "[A20C A40U]", "yeast fitness": 0.855}
{"variant": "GUUCCGUUGGCGUAAUGGUCACGCGUCUCCCUCCUAAGGUGACGACUGCGGGUUCGAGUCCCGUACGGAACG", "note": "[A20C A40U A43C]", "yeast fitness": 0.699}
{"variant": "GUUCCGUUGGCGUAAUGGUCACGCGUCUCCCUCCUAAGGUGAUGACUGCGGGUUCGAGUCCCGUACGGAUCG", "note": "[A20C A40U A43U A70U]", "yeast fitness": "≤ 0.5"}
{"variant": "GUUCCGUUGGCGUAAUGGUCACGCGUCUCCCUCCUAAGGUGAAGACUGCGGGUUCGAGUGCCGUCCGGAACG", "note": "[A20C A40U C60G A65C]", "yeast fitness": "≤ 0.5"}
{"variant": "GUUCCGUUGGCGUAAUGGUCACGCGUCUCCCUCCUAAGGUGAAGACUGCGGGUUCGAGUCACGUACGAAACG", "note": "[A20C A40U C61A G68A]", "yeast fitness": 0.574}
{"variant": "GUUCCGUUGGCGUAAUGGUCACGCGUCUCCCUCCUAAGGUGAAGACUACGGGUUCGAGUCACGUACGAAACG", "note": "[A20C A40U G48A C61A G68A]", "yeast fitness": "≤ 0.5"}
{"variant": "GUUCCGUUGGCGUAAUGGUCACGCGUCUCCCUCCUAAGGAGCAGACUGCGGGUUCGAGUCCCGUACGGAACG", "note": "[A20C A42C]", "yeast fitness": 0.603}
{"variant": "GUUCCGUUGGCGUAAUGGUCACGCGUCUCCCUCCUAAGGAGCAGACUGCGGGUUCGAGUACCGUACGGAACG", "note": "[A20C A42C C60A]", "yeast fitness": "≤ 0.5"}
{"variant": "GUUCCGUUGGCGUAAUGGUCACGCGUCUCCCUCCUAAGGAGCAGACUGCGGGUUCGACUCCCGUACGGAACG", "note": "[A20C A42C G58C]", "yeast fitness": 0.52}
{"variant": "GUUCCGUUGGCGUAAUGGUCACGCGUCUCCCUCCUAAGGAGUAGGCUGCGGGUUCGAGUCCCGUACGGAACG", "note": "[A20C A42U A45G]", "yeast fitness": 0.77}
{"variant": "GUUCCGUUGGCGUAAUGGUCACGCGUCUCCCUCCUAAGGAGACGACUGCGGGUUCGCGUCCCGUACGGAACG", "note": "[A20C A43C A57C]", "yeast fitness": "≤ 0.5"}
{"variant": "GUUCCGUUGGCGUAAUGGUCACGCGUCUCCCUCCUAAGGAGAGGACUGCGGGUUCGAGUCCCGUACGGAACG", "note": "[A20C A43G]", "yeast fitness": 1.01}
{"variant": "GUUCCGUUGGCGUAAUGGUCACGCGUCUCCCUCCUAAGGAGAUGACUGCGGGUUCGAGUCCCGUACGGAACG", "note": "[A20C A43U]", "yeast fitness": 0.829}
{"variant": "GUUCCGUUGGCGUAAUGGUCACGCGUCUCCCUCCUAAGGAGAUGACUCCGGGUUCGAGUCCCGUACGGAACG", "note": "[A20C A43U G48C]", "yeast fitness": 0.615}
{"variant": "GUUCCGUUGGCGUAAUGGUCACGCGUCUCCCUCCUAAGGAGAUGACUGCGGGUUCAAGUCCCGUACGGAACG", "note": "[A20C A43U G56A]", "yeast fitness": 0.656}
{"variant": "GUUCCGUUGGCGUAAUGGUCACGCGUCUCCCUCCUAAGGAGAAGCCUGCGGGUUCGAGUCCCCUACAGAACG", "note": "[A20C A45C G63C G67A]", "yeast fitness": "≤ 0.5"}
{"variant": "GUUCCGUUGGCGUAAUGGUCACGCGUCUCCCUCCUAAGGAGAAGGCUGCGGGUUCGAGUCCCGUACGGAACG", "note": "[A20C A45G]", "yeast fitness": 0.853}
{"variant": "GUUCCGUUGGCGUAAUGGUCACGCGUCUCCCUCCUAAGGAGAAGUCUGCGGGUUCGAGUCCCGUACGGAACG", "note": "[A20C A45U]", "yeast fitness": 0.8}
{"variant": "GUUCCGUUGGCGUAAUGGUCACGCGUCUCCCUCCUAAGGAGAAGUCUGCGGGUUCGAGUCCCGUGCGGAACG", "note": "[A20C A45U A65G]", "yeast fitness": 0.58}
{"variant": "GUUCCGUUGGCGUAAUGGUCACGCGUCUCCCUCCUAAGGAGAAGUCUGCGGGUUCGAGUCCCGUACGGUACG", "note": "[A20C A45U A69U]", "yeast fitness": 0.773}
{"variant": "GUUCCGUUGGCGUAAUGGUCACGCGUCUCCCUCCUAAGGAGAAGACUGCGGGUUCGCGUCCCGUACGGAACG", "note": "[A20C A57C]", "yeast fitness": 0.601}
{"variant": "GUUCCGUUGGCGUAAUGGUCACGCGUCUCCCUCCUAAGGAGAAGACUGCGGGUUCGGGUCCCGUACGGAACG", "note": "[A20C A57G]", "yeast fitness": 0.757}
{"variant": "GUUCCGUUGGCGUAAUGGUCACGCGUCUCCCUCCUAAGGAGAAGACUGCGGGUUCGUGUCCCGUACGGAACG", "note": "[A20C A57U]", "yeast fitness": 0.81}
{"variant": "GUUCCGUUGGCGUAAUGGUCACGCGUCUCCCUCCUAAGGAGAAGACUGCGGGUUCGAGUCCCGUCUGGAACG", "note": "[A20C A65C C66U]", "yeast fitness": 0.619}
{"variant": "GUUCCGUUGGCGUAAUGGUCACGCGUCUCCCUCCUAAGGAGAAGACUGCGGGUUCGAGUCCCGUGCGGAACG", "note": "[A20C A65G]", "yeast fitness": 0.936}
{"variant": "GUUCCGUUGGCGUAAUGGUCACGCGUCUCCCUCCUAAGGAGAAGACUGCGGGUUCGAGUCCCGUUCGGAACG", "note": "[A20C A65U]", "yeast fitness": 0.722}
{"variant": "GUUCCGUUGGCGUAAUGGUCACGCGUCUCCCUCCUAAGGAGAAGACUGCGGGUUCGAGUCCCGUACGGCACG", "note": "[A20C A69C]", "yeast fitness": 1.13}
{"variant": "GUUCCGUUGGCGUAAUGGUCACGCGUCUCCCUCCUAAGGAGAAGACUGCGGGUUCGAGUCCCGUACGGGACG", "note": "[A20C A69G]", "yeast fitness": 1.01}
{"variant": "GUUCCGUUGGCGUAAUGGUCACGCGUCUCCCUCCUAAGGAGAAGACUGCGGGUUCGAGUCCCGUACGGACCG", "note": "[A20C A70C]", "yeast fitness": 0.862}
{"variant": "GUUCCGUUGGCGUAAUGGUCAGGCGUCUAGCUCCUAAGGAGAAGACUGCGGGUUCGAGUCCCGUACGGAACG", "note": "[A20C C22G C29A C30G]", "yeast fitness": 0.616}
{"variant": "GUUCCGUUGGCGUAAUGGUCAGGCGUCUCCCUACUAAGGAGCAGACUGCGGGUUCGAGUCUCGUACGGAACG", "note": "[A20C C22G C33A A42C C61U]", "yeast fitness": "≤ 0.5"}
{"variant": "GUUCCGUUGGCGUAAUGGUCAGGCGUCUCCCUACUAAGGAGAAGACUGCGGGUUCGAGCCCCGUACGGAACG", "note": "[A20C C22G C33A U59C]", "yeast fitness": "≤ 0.5"}
